Test [1] has as its target T1, Histone-arginine methyltransferase CARM1 (Homo sapiens, UniProt Q86X55).
T1 sequence (Q86X55 whole entry): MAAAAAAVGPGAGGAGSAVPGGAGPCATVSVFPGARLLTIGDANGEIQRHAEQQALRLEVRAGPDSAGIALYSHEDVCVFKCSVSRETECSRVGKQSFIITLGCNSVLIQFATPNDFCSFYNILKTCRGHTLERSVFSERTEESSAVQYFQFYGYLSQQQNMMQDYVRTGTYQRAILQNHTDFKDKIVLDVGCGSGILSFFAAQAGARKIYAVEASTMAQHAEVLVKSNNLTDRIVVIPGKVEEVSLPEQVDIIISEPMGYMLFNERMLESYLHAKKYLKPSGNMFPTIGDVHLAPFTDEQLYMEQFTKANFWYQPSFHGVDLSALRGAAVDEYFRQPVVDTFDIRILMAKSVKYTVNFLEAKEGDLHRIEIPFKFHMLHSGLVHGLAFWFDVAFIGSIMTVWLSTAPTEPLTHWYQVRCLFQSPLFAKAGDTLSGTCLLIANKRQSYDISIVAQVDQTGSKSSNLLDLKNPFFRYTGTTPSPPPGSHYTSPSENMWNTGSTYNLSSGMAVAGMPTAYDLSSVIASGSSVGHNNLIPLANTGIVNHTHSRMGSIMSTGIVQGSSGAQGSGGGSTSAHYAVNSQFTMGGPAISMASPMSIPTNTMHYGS
Description: Inhibition of CARM1 (unknown origin). The essentials: (§1)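 Radiometric methyltransfer assay. Enzyme transfers a tritiated methyl from ³H-SAM onto a biotin-labelled peptide substrate, with unlabelled SAM added when needed. The methylated peptide is captured in FlashPlate wells and counted by scintillation. IC50 comes from titrating compound under balanced conditions, with both peptide substrate and SAM at their Km concentrations.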

Test [2] addresses Protein arginine N-methyltransferase 5 (Homo sapiens, UniProt O14744). Briefly: Inhibition of PRMT5 (unknown origin). The method, boiled down:
as §1

Test [3] concerns the target T2, Histone-arginine methyltransferase CARM1 (Homo sapiens) (UniProt Q86X55).
T2 sequence (whole entry): T1 sequence (Q86X55 whole entry)
Briefly: Noncompetitive inhibition of CARM1 (unknown origin) at varying levels of peptide substrate and cofactor 3H-SAM by scintillation proximity assay. (In general: SPA uses beads or plates that emit light when radiolabelled molecules are held near them.)

Drawing on ChEMBL document CHEMBL3994567, “Design and synthesis of selective, small molecule inhibitors of coactivator-associated arginine methyltransferase 1 (CARM1)” (Medchemcomm, 2016), this text covers IC50 and inhibition for 13 compounds.

Activity calls are given as the source filed them. The calls are words filed in the database; no cut-off is given here.

Sequence of Protein arginine N-methyltransferase 5 (O14744 whole entry): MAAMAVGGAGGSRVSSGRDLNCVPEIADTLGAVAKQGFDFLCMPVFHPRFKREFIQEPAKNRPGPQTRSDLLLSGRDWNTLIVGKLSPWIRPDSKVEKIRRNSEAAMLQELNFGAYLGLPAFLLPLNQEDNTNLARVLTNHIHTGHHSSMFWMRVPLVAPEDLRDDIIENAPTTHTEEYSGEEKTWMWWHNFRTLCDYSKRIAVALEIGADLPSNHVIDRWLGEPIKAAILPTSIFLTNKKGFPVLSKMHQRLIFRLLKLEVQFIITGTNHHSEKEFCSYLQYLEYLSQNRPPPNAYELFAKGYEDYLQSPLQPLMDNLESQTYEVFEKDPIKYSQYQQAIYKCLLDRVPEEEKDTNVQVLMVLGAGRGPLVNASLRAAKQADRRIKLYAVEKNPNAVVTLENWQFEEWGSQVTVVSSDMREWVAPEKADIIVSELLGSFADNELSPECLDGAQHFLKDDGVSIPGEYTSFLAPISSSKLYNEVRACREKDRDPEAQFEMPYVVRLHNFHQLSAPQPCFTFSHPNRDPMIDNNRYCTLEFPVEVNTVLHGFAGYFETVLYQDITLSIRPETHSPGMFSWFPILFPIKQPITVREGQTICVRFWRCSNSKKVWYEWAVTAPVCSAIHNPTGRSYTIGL

As usually defined, the IC50 is the concentration that inhibits the measured activity by half. Read a high IC50 as lower potency. Consider `CNCCN1CC(OCc2cccc(OC(F)(F)F)c2)C1`, for which the IC50 in test [1] turned out to be 144 nM.

`CNCCN1CC(NCc2cccc(Br)c2)C1` showed an IC50 in test [1] of 67 nM.

`CNCCN1CC(NCc2cccc(Cl)c2)C1`: it took 50 nM to reach half-maximal inhibition in test [1] (IC50).

In test [1], `CNCCN1CC(NCc2cccc(OC(F)(F)F)c2)C1` had an IC50 of 90 nM.

In test [1], `CNCCN1CCC(NCc2cccc(-c3ccccc3)c2)CC1` registered an IC50 of 330 nM.

In the case of `CNCCN1CCC(NCc2cccc(OC(F)(F)F)c2)CC1`, in test [1], 342 nM corresponded to half-maximal inhibition (IC50).

In test [1], `CNCCN1CC(NCc2cccc(C(F)(F)F)c2)C1` had an IC50 of 94 nM.

For the compound `CNCCN1CCC(NCc2cccc(F)c2)CC1`, the 50% inhibitory concentration (IC50) in test [1] was 223 nM.

Consider `CNCCN1CCC(NCc2cccc(Br)c2)CC1`, for which the IC50 in test [1] was 94 nM; in test [2], over 50000 nM. The inhibition entry in test [3] was “Active”.

Consider `CNCCN1CCC(NCc2cccc(Cl)c2)CC1`, for which, in test [1], the IC50 is 157 nM.

`CNCCN1CCC(NCc2cccc(C(F)(F)F)c2)CC1` gave an IC50 in test [1] of 302 nM.

Regarding `CNCCN1CC(NCc2cccc(F)c2)C1`, it took 130 nM to reach half-maximal inhibition in test [1] (IC50).

For the compound `CNCCN1CCC(NCc2ccccc2)CC1`, the IC50 was 471 nM in test [1] and over 50000 nM in test [2].
